Three compounds from ChEMBL document CHEMBL4428083, “Mitochondrial-Targeting MET Kinase Inhibitor Kills Erlotinib-Resistant Lung Cancer Cells” (ACS Med Chem Lett, 2016) can be followed below.

For orientation: IC50 means the concentration that gives 50% inhibition.

Active and inactive are the calls of the source. The calls are words filed in the database; no cut-off is given here.

Series [1] can be described thus: Effect on total MET expression level in mitochondria isolated from erlotinib-resistant human HCC827B cells at 4 uM after 1 to 1.5 hrs by immunoblot analysis. It is filed as ADME. For orientation: A western blot detects proteins with antibodies after separation by electrophoresis.
Series [2] concerns HCC827. Briefly: Cytotoxicity against erlotinib-resistant human HCC827B cells expressing MET assessed as reduction in cell viability after 72 hrs by MTT assay. The format is functional, cell-based. The note with it: HCC827, 72 h. The gist of the method:
(§1)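 Colorimetric tetrazolium assay after 72 h exposure; IC50 derived from viability. Comparisons between compounds by unpaired Student's t test.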
A general note: Tetrazolium assays rely on reduction of a dye to a coloured formazan, in cell work by metabolically active cells.

The test system of series [3] is HCC827. Nature of the series: Induction of apoptosis in erlotinib-resistant human HCC827B cells assessed as increase in cleaved caspase 3 level at 4 uM measured up to 60 hrs by immunoblot analysis. It is filed as functional, cell-based. The gist of the method:
(§2)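 HCC827B cells treated with 4 μM compound; whole-cell lysates collected at 12, 24, 36, 48 and 60 h and immunoblotted for cleaved PARP and cleaved caspases 3 and 7. Control was untreated cells at 0 h; GAPDH was the loading control.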

In series [4] the target is Hepatocyte growth factor receptor (Homo sapiens) (UniProt P08581). Nature of the series: Inhibition of MET phosphorylation at Y1234/1235 in erlotinib-resistant human HCC827B cells at 4 uM after 1 to 1.5 hrs by immunoblot analysis. Put shortly: (§3)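 Whole HCC827B cells, or mitochondria first purified from them, were treated separately with 4 μM compound for 1 and 1.5 h, then immunoblotted for p-MET Y1234/1235. Each lane held 10 μg protein; loading controls were SDHA for mitochondria and actin for whole cells.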

Series [5] relates to HCC827. Nature of the series: Effect on total MET expression level in erlotinib-resistant human HCC827B cells at 4 uM after 1 to 1.5 hrs by immunoblot analysis. The note with it: hcc827, 4 µM. The format is ADME, cell-based.
The nature of series [6]: Drug uptake in mitochondria of human HeLa cells at 4 uM after 3 hrs by MTR dye/Hoechst 33342 staining based confocal microscopy. It is filed as ADME. The gist of the method:
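HeLa cells were exposed to 4 μM compound for 3 h, then stained with MitoTracker Red and Hoechst 33342 and imaged by confocal microscopy. Intrinsic compound green fluorescence (Ex 460, Em 520 nm) was compared for overlap with MTR.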

Series [7] has as its target Hepatocyte growth factor receptor (Homo sapiens) (UniProt P08581). Nature of the series: Inhibition of MET phosphorylation at Y1234/1235 in erlotinib-resistant human HCC827B cells at 4 uM after 24 hrs by immunoblot analysis. The gist of the method:
(§4)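 HCC827B cells exposed to 4 μM compound for 24 h; whole-cell lysates and mitochondria then isolated from treated cells and immunoblotted for p-MET Y1234/1235. Each lane held 10 μg protein; loading controls were actin (whole cells) and SDHA (mitochondria).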

Series [8] in a line: Drug uptake in mitochondria of erlotinib-resistant human HCC827B cells assessed as R1 gated population at 4 uM after 1 hr by FACS analysis (reference value: >98%). The format is ADME.
The nature of series [9]: Drug uptake in mitochondria of erlotinib-resistant human HCC827B cells assessed as R1 gated population at 4 uM after 1 hr by MTR staining based FACS analysis (reference value: >98%). The format is ADME.
Series [10] addresses Hepatocyte growth factor receptor (Homo sapiens) (UniProt P08581). Briefly: Inhibition of MET phosphorylation at Y1234/1235 in mitochondria isolated from compound treated erlotinib-resistant human HCC827B cells at 4 uM after 24 hrs by immunoblot analysis. The gist of the method: as §4
Series [11] relates to HCC827. Briefly: Induction of apoptosis in erlotinib-resistant human HCC827B cells assessed as increase in cleaved caspase 7 level at 4 uM measured up to 60 hrs by immunoblot analysis. The format is functional, cell-based. The gist of the method:
as §2

Series [12] deals with HCC827. Briefly: Induction of apoptosis in erlotinib-resistant human HCC827B cells assessed as increase in cleaved PARP level at 4 uM measured up to 60 hrs by immunoblot analysis. The format is functional, cell-based. Put shortly:
as §2

For series [13], the target named is Hepatocyte growth factor receptor (Homo sapiens) (UniProt P08581). Briefly: Inhibition of MET phosphorylation at Y1234/1235 in mitochondria isolated from erlotinib-resistant human HCC827B cells at 4 uM after 1 to 1.5 hrs by immunoblot analysis. The gist of the method: as §3
The next series deals with TAMH. Nature of the series: Cytotoxicity against TAMH assessed as reduction in cell viability after 24 hrs by cell titer glo based luminescence assay. The note with it: Mus musculus. The gist of the method:
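TAMH (TGFα-transformed murine hepatocytes; stable, nontumorigenic, metabolically competent line) exposed to compound for 24 h; IC50 from viability.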
Background: ATP-based viability assays read luminescence as a measure of living cells.

Series [14] has as its system HCC827. Nature of the series: Cytotoxicity against erlotinib-sensitive human HCC827A cells assessed as reduction in cell viability after 72 hrs by MTT assay. It is filed as functional, cell-based. The conditions noted are these: HCC827, 72 h. The gist of the method: as §1
The test system of series [15] is HCC827. Briefly: Cytotoxicity against erlotinib-resistant human HCC827B cells assessed as cell viability at 1 uM after 72 hrs by MTT assay. It is filed as functional. The note with it: HCC827, 72 h, read-out: Activity. Put shortly: (§5)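 Colorimetric tetrazolium viability assay with erlotinib at 1 μM; % viability reported, n = 3.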
For series [16], the system named is HCC827. Nature of the series: Cytotoxicity against erlotinib-sensitive human HCC827A cells assessed as cell viability at 1 uM after 72 hrs by MTT assay. The format is functional. The note with it: HCC827, 72 h, read-out: Activity. Put shortly: as §5

Hepatocyte growth factor receptor (Homo sapiens), sequence (P08581 whole entry): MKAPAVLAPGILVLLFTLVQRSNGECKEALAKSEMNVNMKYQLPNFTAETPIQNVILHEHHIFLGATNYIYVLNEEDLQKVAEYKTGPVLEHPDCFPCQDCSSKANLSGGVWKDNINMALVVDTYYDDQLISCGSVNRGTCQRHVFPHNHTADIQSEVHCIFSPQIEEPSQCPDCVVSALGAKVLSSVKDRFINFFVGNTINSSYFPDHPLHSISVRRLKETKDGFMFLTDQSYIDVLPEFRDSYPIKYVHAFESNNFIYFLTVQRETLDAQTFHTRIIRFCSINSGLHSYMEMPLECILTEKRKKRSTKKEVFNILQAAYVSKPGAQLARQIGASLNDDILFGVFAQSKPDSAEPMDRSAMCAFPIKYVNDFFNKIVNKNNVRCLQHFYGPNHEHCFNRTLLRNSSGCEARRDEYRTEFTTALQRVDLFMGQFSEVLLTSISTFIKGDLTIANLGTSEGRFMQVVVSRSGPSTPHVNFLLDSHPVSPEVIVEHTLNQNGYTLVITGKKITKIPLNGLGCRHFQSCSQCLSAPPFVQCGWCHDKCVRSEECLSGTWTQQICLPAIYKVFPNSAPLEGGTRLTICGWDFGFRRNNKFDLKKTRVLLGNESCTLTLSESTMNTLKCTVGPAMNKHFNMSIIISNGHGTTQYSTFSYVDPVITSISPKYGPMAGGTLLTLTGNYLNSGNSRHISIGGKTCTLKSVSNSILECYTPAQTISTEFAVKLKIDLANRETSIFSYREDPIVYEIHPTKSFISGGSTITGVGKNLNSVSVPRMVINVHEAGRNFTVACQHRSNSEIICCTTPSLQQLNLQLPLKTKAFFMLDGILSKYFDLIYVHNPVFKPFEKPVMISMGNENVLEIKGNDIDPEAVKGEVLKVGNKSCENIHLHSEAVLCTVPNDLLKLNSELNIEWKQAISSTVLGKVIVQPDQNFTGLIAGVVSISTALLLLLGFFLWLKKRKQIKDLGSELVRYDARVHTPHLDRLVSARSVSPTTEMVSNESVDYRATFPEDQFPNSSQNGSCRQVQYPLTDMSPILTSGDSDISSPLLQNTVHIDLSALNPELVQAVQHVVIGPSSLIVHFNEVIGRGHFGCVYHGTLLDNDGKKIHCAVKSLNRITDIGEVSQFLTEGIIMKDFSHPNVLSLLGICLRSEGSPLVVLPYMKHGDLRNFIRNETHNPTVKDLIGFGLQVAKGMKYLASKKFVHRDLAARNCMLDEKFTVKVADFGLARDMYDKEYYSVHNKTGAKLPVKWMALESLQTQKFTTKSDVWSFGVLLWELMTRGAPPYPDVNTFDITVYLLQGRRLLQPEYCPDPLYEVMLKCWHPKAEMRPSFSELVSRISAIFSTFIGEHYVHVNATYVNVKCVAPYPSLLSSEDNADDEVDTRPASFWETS

As for `Cc1[nH]c(/C=C2\C(=O)Nc3ccc(S(=O)(=O)Cc4c(Cl)cccc4Cl)cc32)c(C)c1C(=O)NCC[P+](c1ccccc1)(c1ccccc1)c1ccccc1.[Br-]`, the Activity result (in [1]; in the series with HCC827 [5]) was “Non-Toxic” each time. The concentration for half-maximal inhibition (IC50) with HCC827 [2] was found to be 5.3 µM; in the series on TAMH it was 15.1 µM; with HCC827 [14], 16.7 µM. Further, the outcome in the series with HCC827 [3], in the series on HCC827 [11] and in the series with HCC827 [12] was Active. Further, the inhibition entry in series [4], in series [7] and in [10] was “Active” in each case. The Drug uptake entry in [6] was “Active”; in [8], 98%; in [9], 95%. In addition, the inhibition entry in [13] was “inactive”.
With `C#Cc1cccc(Nc2ncnc3cc(OCCOC)c(OCCOC)cc23)c1` [ERLOTINIB], the viability at 1 µM in the series on HCC827 [15] is 72.4%; with HCC827 [16], 22.4%.
Regarding `Cc1[nH]c(/C=C2\C(=O)Nc3ccc(S(=O)(=O)Cc4c(Cl)cccc4Cl)cc32)c(C)c1C(=O)N1CCC[C@@H]1CN1CCCC1` [PHA-665752], the Activity result (in [1]; in the series on HCC827 [5]) was “Non-Toxic” each time. Besides, the IC50 with HCC827 [2] came to 8.9 µM; in the series on TAMH, 8.9 µM; in the series with HCC827 [14], 15.7 µM. Also, the outcome in the series with HCC827 [3], in the series on HCC827 [11] and with HCC827 [12] was Active. In addition, the inhibition entry in [4] and in series [10] was “Active” each time. Also, the Drug uptake entry in series [6] was “Not Active”; in [9], 35%. In series [13], the inhibition result is “inactive”.
